Results taken from ChEMBL document CHEMBL2034975, “Cycloartane and friedelane triterpenoids from the leaves of Caloncoba glauca and their evaluation for inhibition of 11β-hydroxysteroid dehydrogenases” (J Nat Prod, 2012).

Columns and labels:
Type in all cases: cell-based
[1] = target: T1, 11-beta-hydroxysteroid dehydrogenase type 2 (Homo sapiens) (UniProt P80365); experiment: Inhibition of human 11beta-HSD2 expressed in HEK293 cells assessed as conversion of [3H]cortisone into [3H]cortisol at 1 uM by scintillation proximity assay
T1 sequence (whole entry): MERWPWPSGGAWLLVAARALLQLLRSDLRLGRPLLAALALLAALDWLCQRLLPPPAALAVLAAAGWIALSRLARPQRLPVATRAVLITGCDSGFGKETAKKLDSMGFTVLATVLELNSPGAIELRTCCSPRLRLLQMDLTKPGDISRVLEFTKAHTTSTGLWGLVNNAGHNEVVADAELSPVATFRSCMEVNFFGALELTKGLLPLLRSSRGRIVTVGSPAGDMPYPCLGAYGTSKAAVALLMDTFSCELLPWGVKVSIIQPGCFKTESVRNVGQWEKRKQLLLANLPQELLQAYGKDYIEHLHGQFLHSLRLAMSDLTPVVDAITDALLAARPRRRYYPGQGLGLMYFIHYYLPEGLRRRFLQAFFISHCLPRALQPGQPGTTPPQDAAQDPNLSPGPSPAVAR

[2] = target: 11-beta-hydroxysteroid dehydrogenase 1 (Mus musculus) (UniProt P50172); experiment: Inhibition of mouse 11beta-HSD1 expressed in HEK293 cells assessed as conversion of [3H]cortisone into [3H]cortisol at 1 uM by scintillation proximity assay
Chain of 11-beta-hydroxysteroid dehydrogenase 1 (Mus musculus) (P50172 whole entry, looked up): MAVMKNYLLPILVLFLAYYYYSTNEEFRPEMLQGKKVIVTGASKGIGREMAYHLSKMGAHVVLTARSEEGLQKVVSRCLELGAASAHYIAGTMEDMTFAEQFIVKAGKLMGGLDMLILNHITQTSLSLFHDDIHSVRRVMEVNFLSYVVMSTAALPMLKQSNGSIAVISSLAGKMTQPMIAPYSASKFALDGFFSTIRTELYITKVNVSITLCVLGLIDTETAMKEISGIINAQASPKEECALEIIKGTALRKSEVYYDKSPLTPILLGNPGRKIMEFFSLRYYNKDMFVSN

[3] = target: T2, 11-beta-hydroxysteroid dehydrogenase type 2 (Mus musculus) (UniProt P51661); experiment: Inhibition of mouse 11beta-HSD2 expressed in HEK293 cells assessed as conversion of [3H]cortisone into [3H]cortisol at 1 uM by scintillation proximity assay
T2 sequence (whole entry): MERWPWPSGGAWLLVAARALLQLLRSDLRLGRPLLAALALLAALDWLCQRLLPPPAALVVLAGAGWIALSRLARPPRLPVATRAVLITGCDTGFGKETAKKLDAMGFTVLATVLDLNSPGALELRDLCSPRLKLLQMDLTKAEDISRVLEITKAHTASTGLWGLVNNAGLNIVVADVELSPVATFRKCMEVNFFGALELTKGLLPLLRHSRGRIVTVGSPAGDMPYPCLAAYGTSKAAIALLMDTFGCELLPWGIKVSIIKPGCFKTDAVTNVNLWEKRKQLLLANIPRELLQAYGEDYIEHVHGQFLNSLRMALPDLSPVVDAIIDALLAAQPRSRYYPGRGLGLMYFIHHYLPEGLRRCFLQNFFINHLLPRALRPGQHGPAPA

[4] = target: T3, 11-beta-hydroxysteroid dehydrogenase 1 (Homo sapiens, UniProt P28845); experiment: Inhibition of human 11beta-HSD1 expressed in HEK293 cells assessed as conversion of [3H]cortisone into [3H]cortisol at 1 uM by scintillation proximity assay
Target sequence in this assay (P28845 whole entry, looked up): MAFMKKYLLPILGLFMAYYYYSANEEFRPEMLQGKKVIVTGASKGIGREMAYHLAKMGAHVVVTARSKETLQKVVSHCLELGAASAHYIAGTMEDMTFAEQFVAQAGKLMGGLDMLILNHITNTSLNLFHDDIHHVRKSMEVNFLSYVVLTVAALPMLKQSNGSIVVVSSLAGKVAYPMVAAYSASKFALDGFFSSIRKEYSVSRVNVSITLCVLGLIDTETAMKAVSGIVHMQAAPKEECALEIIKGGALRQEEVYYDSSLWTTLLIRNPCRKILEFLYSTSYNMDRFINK

[5] = target: 11-beta-hydroxysteroid dehydrogenase 1 (Mus musculus, UniProt P50172); experiment: Inhibition of mouse 11beta-HSD1 expressed in HEK293 cells assessed as conversion of [3H]cortisone into [3H]cortisol by scintillation proximity assay
Chain of 11-beta-hydroxysteroid dehydrogenase 1 (Mus musculus, UniProt P50172) (P50172 whole entry): as the sequence (P50172 whole entry, looked up) above
Method in brief: (§1)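 Full-length human or murine 11β-HSD1 cDNA was cloned into pcDNA3 and stably expressed in HEK-293 cells selected with 750 μg/mL G418. Microsomes from these cells were incubated with NADPH and [3H]cortisone. The [3H]cortisol formed was captured by a monoclonal antibody on protein A-coated SPA beads. Assays were run in duplicate and repeated twice; IC50 is given as the average. Glycyrrhizinic acid served as positive control.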

[6] = target: T3, 11-beta-hydroxysteroid dehydrogenase 1; experiment: Inhibition of human 11beta-HSD1 expressed in HEK293 cells assessed as conversion of [3H]cortisone into [3H]cortisol by scintillation proximity assay; method in brief: as §1
Target sequence in this assay (P28845 whole entry): as the sequence (P28845 whole entry, looked up) above

[7] = target: T4, 11-beta-hydroxysteroid dehydrogenase type 2 (Mus musculus, UniProt P51661); experiment: Inhibition of mouse 11beta-HSD2 expressed in HEK293 cells assessed as conversion of [3H]cortisone into [3H]cortisol by scintillation proximity assay
T4 sequence (P51661 whole entry): T2 sequence (whole entry)

[8] = target: T5, 11-beta-hydroxysteroid dehydrogenase type 2 (Homo sapiens, UniProt P80365); experiment: Inhibition of human 11beta-HSD2 expressed in HEK293 cells assessed as conversion of [3H]cortisone into [3H]cortisol by scintillation proximity assay
T5 sequence (P80365 whole entry): T1 sequence (whole entry)

Row | inhibition [1] | inhibition [2] | inhibition [3] | inhibition [4] | IC50 [5] | IC50 [6] | IC50 [7] | IC50 [8] | Compound
1 | < 50% | < 50% | < 50% | < 50% | – | – | – | – | C=C1C[C@@H]2[C@@](C)(CC[C@]3(C)[C@H]4CC[C@@]5(C)[C@@H](CC[C@H](O)[C@@H]5C)[C@]4(C)CC[C@@]23C(=O)O)C[C@@H]1O
2 | < 50% | < 50% | < 50% | < 50% | – | – | – | – | C=C1C[C@@H]2[C@@]3(C)CC[C@]4(C)[C@H]5CC[C@@]6(C)[C@@H](CC[C@H](O)[C@@H]6C)[C@]5(C)CC[C@@]24C(=O)O[C@H]3[C@H]1O (relative stereo)
3 | – | – | – | – | 3 nM | 6 nM | – | – | CC1(C)[C@@H](O[C@H]2O[C@H](C(=O)O)[C@@H](O)[C@H](O)[C@H]2O[C@@H]2O[C@H](C(=O)O)[C@@H](O)[C@H](O)[C@H]2O)CC[C@]2(C)[C@H]3C(=O)C=C4[C@@H]5C[C@@](C)(C(=O)O)CC[C@]5(C)CC[C@@]4(C)[C@]3(C)CC[C@@H]12 [GLYCYRRHIZIN]
4 | < 50% | < 50% | < 50% | < 50% | – | – | – | – | CC(=O)O[C@H]1CC[C@@H]2[C@](C)(CC[C@H]3[C@@]2(C)CC[C@@]2(C(=O)O)[C@@H]4CC(C)(C)CC[C@]4(C)CC[C@]32C)[C@H]1C
5 | – | – | – | – | 13 nM | 72 nM | > 100000 nM | 400 nM | C[C@H](CC[C@@H](O)C(C)(C)O)[C@H]1CC[C@@]2(C(=O)O)[C@@H]3CC[C@H]4C(C)(C)[C@@H](O)CC[C@@]45C[C@@]35CC[C@]12C (relative stereo) [CALONCOBIC ACID B]
6 | < 50% | < 50% | < 50% | < 50% | – | – | – | – | C[C@@H]1CC[C@@H](C(C)(C)O)OC(=O)[C@@]23C[C@@H](O)[C@H]1[C@@]2(C)CC[C@@]12C[C@@]14CCC(=O)C(C)(C)[C@@H]4CC[C@H]23
7 | < 50% | < 50% | < 50% | < 50% | – | – | – | – | C[C@H](CC[C@H](O)C(C)(C)O)[C@H]1[C@@H](O)C[C@]23C(=O)O[C@@]4(CC[C@]12C)C[C@@H]1CCC(=O)C(C)(C)[C@@H]1CC[C@H]43
8 | – | – | – | – | 132 nM | 105 nM | > 100000 nM | > 100000 nM | C=C(C)[C@@H](O)CC[C@@H](C)[C@H]1CC[C@@]2(C(=O)O)[C@@H]3CC[C@H]4C(C)(C)C(=O)CC[C@@]45C[C@@]35CC[C@]12C (relative stereo) [CALONCOBIC ACID A]
